# Sampled rows, rich in hits. Any-hit rate of the full collection: about 2.4%.
# EBV gp42 block = EBV gp42 inhibition; Fluorescence polarization binding assay, mP read-out; inhibition, % (tested at 21.74 µM); hit rate 0.42% among 220,000; Q1HVG2; in the data active = inhibition above about 50%
# LANA-H2A inh = blocks KSHV LANA binding to histone H2A/H2B. Q9QR71. hit rate 0.6% among 320,000. cell-free LANA-H2A/H2B peptide, fluorescence polarization. inhibition, % (concentration not given with the values). AID 2629; in the data active = inhibition mostly above about 10%, no sharp cut-off; inactive = mostly below about 6.7%
# Runt-SMMHC FRET = blocks binding of human RUNX1 Runt domain to CBFb-SMMHC. AID 1434. Q01196+Q13951. Cerulean-Runt/Venus-CBFb-SMMHC FRET ratio 530/480, 1 h. inhibition, % at 20 µM. hit rate 0.74% among 220,000;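 active = mean inhibition across duplicate retests at 20 µM reaching about 50%, limit read from the data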;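 note: 0% = DMSO wells and 100% = wells with excess untagged CBFb-SMMHC; inhibitors lower the FRET ratio by blocking Runt binding to CBFb-SMMHC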
# RanGTP-Imp inh = disruptors of Ran-importin-beta complex formation – biochemical, FRET, CFP-Ran, YFP-importin-beta, homogeneous, primary screen; cell-free CFP-Ran/YFP-importin-beta FRET ratio; inhibition, % (test concentration not listed); hit rate 1.1% among 300,000; AID 2216;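 active = more than half of the replicate wells show a fall in the fluorescence ratio signal beyond about 16%, limit read from the data, passing the limit was not always enough; inconclusive = exactly half of the replicate wells pass the set limit; inactive = fewer than half of replicates pass the limit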;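 note: 0% = DMSO wells and 100% = Ran loaded with GDP instead of GTP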
# MEX-5 binding = C. elegans MEX-5 TCR-2 RNA binding activity | Q9XUB2 | MEX-5/FITC-TCR2 RNA binding, fluorescence polarization; hits give low values | activity score (negative = inhibition of binding), % at 10 µM | hit rate 0.38% among 300,000;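 active = inhibition past about -25% in most replicates, and total fluorescence under double the plate's negative control median, limit read from the data; inconclusive = replicates evenly split on the limit, or fluorescence at least double controls; inactive = too little inhibition in most replicates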;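 note: 0% = DMSO and -100% = 5 µM competing unlabeled TCR2 RNA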
# Target sequence (Q9XUB2 whole entry, looked up): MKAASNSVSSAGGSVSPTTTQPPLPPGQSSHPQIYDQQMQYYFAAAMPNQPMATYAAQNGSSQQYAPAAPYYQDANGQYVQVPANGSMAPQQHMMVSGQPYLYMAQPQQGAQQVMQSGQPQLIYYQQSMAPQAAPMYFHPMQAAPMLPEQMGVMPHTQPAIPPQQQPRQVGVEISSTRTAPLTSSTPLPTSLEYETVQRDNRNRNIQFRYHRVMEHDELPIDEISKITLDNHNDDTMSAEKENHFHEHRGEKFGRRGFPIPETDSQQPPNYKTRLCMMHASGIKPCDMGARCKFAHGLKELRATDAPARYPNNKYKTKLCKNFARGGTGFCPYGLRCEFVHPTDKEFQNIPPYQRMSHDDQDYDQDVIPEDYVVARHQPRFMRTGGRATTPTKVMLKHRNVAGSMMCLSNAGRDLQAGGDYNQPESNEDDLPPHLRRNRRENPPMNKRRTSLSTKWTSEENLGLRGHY
# Runt-CBFb FRET = Runt domain-CBFb interaction inhibition. Q01196+Q13951. Cerulean-Runt/Venus-CBFb FRET ratio 530/480, 1 h. inhibition, % at 20 µM. hit rate 0.46% among 220,000. AID 1496;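 active = inhibition over about 50% at 20 µM in the single-dose screen, limit read from the data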;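 note: 0% = DMSO wells and 100% = excess unlabeled CBFb competitor control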
#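 test system = Cerulean-tagged RUNX1 Runt domain (FRET donor) fusion protein | reagent = Venus-CBFb binding partner, 100 nM | incubation = protein complex preformed 1 h, compound exposure 1 h, room temperature, dark | detection = FRET fluorescence | read-out basis = loss of energy transfer signal | controls = 5 µM unlabeled CBFb as full-inhibition high control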
# The depositor's hits bear a star; ? = inconclusive; / = no result shown.
SMILES,EBV gp42 block,LANA-H2A inh,Runt-SMMHC FRET,RanGTP-Imp inh,MEX-5 binding,Runt-CBFb FRET
Nc1nnc(-c2cc3c(ccc4ccccc43)oc2=O)s1,66*,/,92*,/,/,20
CCc1ccc(NC(=O)C(C)Nc2ccc(S(=O)(=O)NC(C)=O)cc2)cc1 (stereo not drawn),0,15*,-2,3,2,1
CC(N=Cc1c(O)c2ccccc2oc1=O)C(=O)O (stereo not drawn),-4,-3,-5,-6,1,0
O=C(NC(C(=O)N/N=C/c1ccncc1)c1n[nH]c(=O)c2ccccc12)c1ccccc1 (stereo not drawn),-19,-4,1,-1,0,0
COCCn1c(=N)c(C(=O)NCc2ccco2)cc2c(=O)n3cc(C)ccc3nc21,42,3,/,-4,-12,/
CCC(C)NC(=O)c1c(N)n(/N=C/c2ccccn2)c2nc3ccccc3nc12 (stereo not drawn),3,1,-1,?,0,1
C[C@H](CCCC/C=C/C(=O)O)O[C@@H]1O[C@@H](C)[C@H](O)C[C@H]1O,/,8,/,/,/,/
CCCNS(=O)(=O)c1ccc(CCC(=O)NCc2ccc3c(c2)OCO3)cc1,-5,0,-2,2,-36*,0
COc1ccc(C(=O)/C(=C\c2ccco2)N2C=CC=CC2=C(C#N)C#N)cc1,0,2,-1,?,-4,6
COc1ccc(-c2cc(C(F)(F)F)n3nc(C(=O)N(C)Cc4ccccc4)cc3n2)cc1OC,9,18*,-42,3,-2,-20
CCc1ccc(N2C(=O)C(Cl)=C(N3CCCCCC3)C2=O)cc1,/,-5,/,-2,6,/
COc1ccc(S(=O)(=O)N2CCC(C(=O)NC3CCCC3)CC2)cc1OC,/,16*,/,-4,-1,/
COc1ccc(NC(=O)Cc2nnc(N)s2)cc1,-2,-4,4,-3,1,0
CC1CCCCN1C(C(=O)O)c1ccccc1 (stereo not drawn),-7,3,-1,0,2,0
CCNC(=S)NNC(=O)c1ccc(OC(F)F)cc1,-20,2,-5,1,5,0
CCCCN=CC1=C(O)C(C(=O)OC)C(C)(C)CC1=O (stereo not drawn),18,1,-1,-7,1,0
COCCNS(=O)(=O)c1ccc2c3c(cccc13)C(=O)N2C,8,3,90,23*,-4,-15
COc1ccc(C(=O)c2sc3nc(C)cc(-c4cccs4)c3c2N)cc1,102*,/,-11,-114,-44*,5
COc1ccc(-c2cc(C(=O)NCc3ccco3)c3ccccc3n2)cc1OC,/,-2,/,-1,-1,/
O=C(O)C(Cc1ccccc1)NC(=O)C(c1ccccc1)c1ccccc1 (stereo not drawn),/,2,/,-4,1,/
CCC(C)n1c(NC(=O)c2ccccc2)c(C#N)c2nc3ccccc3nc21 (stereo not drawn),/,-11,66*,21*,-9,16
CC12CCC(C(=O)NCc3ccccn3)(OC1=O)C2(C)C (stereo not drawn),-8,-8,-2,-3,-1,2
Cc1nc2cc(C)c(C)cc2s1,-8,1,-1,-1,2,-1
CCn1ccc(C(=O)NC2C(=O)N3C(C(=O)O)=C(C)CSC23)n1 (stereo not drawn),-13,-14,0,1,/,-1
Cc1cccc2cc3c(nc12)-c1ccccc1C3=O,/,-2,/,2,3,/
SMILES,EBV gp42 block,LANA-H2A inh,Runt-SMMHC FRET,RanGTP-Imp inh,MEX-5 binding,Runt-CBFb FRET
O=c1cc(CN2CCN(Cc3ccccc3)CC2)c2ccc(O)c(O)c2o1,/,6,/,-1,-9,/
O=CN(/C=C1\Sc2ccccc2C1=O)Cc1ccccc1,-23,2,67*,?,-2,37
COc1ccc(CCN=C(N)NS(=O)(=O)c2ccc(F)cc2)cc1OC,/,26*,/,-3,4,/
COc1ccc(C2C=C(c3ccc(Cl)cc3)Nc3nc(NC(C)=O)nn32)cc1 (stereo not drawn),106*,2,-121,/,/,-134
Cc1cccn2c(=O)c3cc(C(=O)NCC4CCCO4)c(=N)n(CCN4CCOCC4)c3nc12 (stereo not drawn),-21,-2,79*,106*,-6,125*
COc1ccc(CNC(=O)[C@@H](NC(=O)C2CCN(S(=O)(=O)c3ccc(C)cc3)CC2)C(C)C)cc1OC,/,12*,/,3,-4,/
CC(=O)Oc1cc2oc(=O)c3c(c2cc1Cl)CCC3,-18,3,178*,11,0,81*
CC(C)N1CCc2c(sc(NC(=O)c3ccc4ccccc4c3)c2C(N)=O)C1,/,-12,/,148*,-37*,/
O=C(NN1CC(C(=O)OCc2ccc(Cl)cc2Cl)CC1=O)c1ccccc1 (stereo not drawn),/,-9,/,-1,1,/
Cc1ccc(-c2onc3ccc(C=O)cc23)cc1,7,12,-7,23*,0,-1
CC(C(=O)Nc1ncn[nH]1)N1C(=O)c2ccccc2C1=O (stereo not drawn),-4,17*,-5,1,5,-1
Cc1ccc(NC(=O)C(C)OC(=O)COc2cccc(C(F)(F)F)c2)cc1 (stereo not drawn),/,19*,/,/,/,/
Cc1cc(=O)[nH]c(N)n1,-12,13*,2,3,6,1
COC(=O)N1CCc2c(sc(NC(=O)C3COc4ccccc4O3)c2C(N)=O)C1 (stereo not drawn),/,2,/,-1,0,/
O=C1CCN(Cc2ccccc2)C=C1c1ccc(Br)cc1,/,1,/,/,/,/
c1ccc(-c2nnc(-c3ccncc3)o2)cc1,15,-1,1,0,3,0
COc1ccc(NS(=O)(=O)c2cc(NC(=O)/C=C/c3ccccc3OC)ccc2N2CCCCC2)cc1,-9,-1,1,4,2,-1
CC(C)(C)C(=O)Nc1ccc(F)cc1[N+](=O)[O-],-3,12*,-4,4,-1,-3
COCc1ccc(CN2CCCC(CO)(Cc3cccc(OC)c3)C2)o1 (stereo not drawn),0,4,3,-3,-2,0
CCOC(=O)C1CCN(C(=O)c2ccc3nc(-c4ccc(OC)cc4)c(-c4ccc(OC)cc4)nc3c2)CC1,/,2,/,24*,-1,/
